Test results: ChEMBL document CHEMBL4828755, “A sulfonyl fluoride derivative inhibits EGFRL858R/T790M/C797S by covalent modification of the catalytic lysine” (Eur J Med Chem, 2021)
Calls of active or inactive are those of the source. The rule behind the calls is not given here.

What was measured:
[1] = molecular target: Epidermal growth factor receptor (Homo sapiens, UniProt P00533, C797S/L858R/T790M); assay: Inhibition of EGFR L858R/T790M/C797S triple mutant (unknown origin) using fluoresceine-labelled poly-GT peptide as substrate incubated for 1 hr by TR-FRET assay
Chain of Epidermal growth factor receptor (P00533 25-1210 T790M/C797S/L858R limits assumed): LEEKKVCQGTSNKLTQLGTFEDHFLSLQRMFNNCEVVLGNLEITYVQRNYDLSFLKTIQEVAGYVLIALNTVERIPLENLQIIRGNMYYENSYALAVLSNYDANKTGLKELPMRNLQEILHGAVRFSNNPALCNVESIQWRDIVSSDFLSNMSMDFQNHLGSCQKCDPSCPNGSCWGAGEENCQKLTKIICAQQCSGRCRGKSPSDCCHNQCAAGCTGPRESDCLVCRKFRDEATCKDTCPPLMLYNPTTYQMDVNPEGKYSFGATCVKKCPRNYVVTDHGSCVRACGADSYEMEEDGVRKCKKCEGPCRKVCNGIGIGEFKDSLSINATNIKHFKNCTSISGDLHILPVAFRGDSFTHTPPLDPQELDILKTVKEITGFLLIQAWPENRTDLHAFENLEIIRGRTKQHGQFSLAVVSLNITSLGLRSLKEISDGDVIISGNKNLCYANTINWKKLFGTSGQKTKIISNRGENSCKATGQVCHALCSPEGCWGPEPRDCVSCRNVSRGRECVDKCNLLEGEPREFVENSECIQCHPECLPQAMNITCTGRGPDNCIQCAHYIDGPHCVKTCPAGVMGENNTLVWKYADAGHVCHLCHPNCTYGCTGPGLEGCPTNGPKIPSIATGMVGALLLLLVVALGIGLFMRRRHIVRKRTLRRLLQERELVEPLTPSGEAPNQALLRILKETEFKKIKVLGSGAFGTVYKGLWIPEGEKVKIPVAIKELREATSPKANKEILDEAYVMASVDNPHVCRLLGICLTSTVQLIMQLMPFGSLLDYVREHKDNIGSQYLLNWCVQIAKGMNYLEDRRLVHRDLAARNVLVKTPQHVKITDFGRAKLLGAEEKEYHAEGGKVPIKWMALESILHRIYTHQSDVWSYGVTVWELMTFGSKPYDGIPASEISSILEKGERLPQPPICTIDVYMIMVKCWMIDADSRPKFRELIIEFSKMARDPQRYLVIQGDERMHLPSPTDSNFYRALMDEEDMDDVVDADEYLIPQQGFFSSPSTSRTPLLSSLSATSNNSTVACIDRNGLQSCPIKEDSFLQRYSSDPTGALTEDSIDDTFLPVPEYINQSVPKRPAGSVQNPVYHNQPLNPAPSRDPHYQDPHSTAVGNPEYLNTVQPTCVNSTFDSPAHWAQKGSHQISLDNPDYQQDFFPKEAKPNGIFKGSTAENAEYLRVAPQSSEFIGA

[2] = molecular target: Cyclin-dependent kinase 2 (Homo sapiens) (UniProt P24941); assay: Inhibition of human recombinant CDK2 at 1 uM by Z'-LYTE assay
In short: (§1)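 Z'-LYTE FRET kinase panel; phosphorylation of a reference peptide measured with ATP at each enzyme's Km. Compounds tested in 1% DMSO at 0.1 and/or 1 μM. Values are means of two independent experiments with standard deviations.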

[3] = molecular target: Proto-oncogene tyrosine-protein kinase Src (Homo sapiens) (UniProt P12931); assay: Inhibition of C-terminal His-tagged human recombinant SRC expressed in baculovirus expression system at 1 uM by Z'-LYTE assay; in short: as §1
Chain of Proto-oncogene tyrosine-protein kinase Src (Homo sapiens) (P12931 2-536 limits assumed): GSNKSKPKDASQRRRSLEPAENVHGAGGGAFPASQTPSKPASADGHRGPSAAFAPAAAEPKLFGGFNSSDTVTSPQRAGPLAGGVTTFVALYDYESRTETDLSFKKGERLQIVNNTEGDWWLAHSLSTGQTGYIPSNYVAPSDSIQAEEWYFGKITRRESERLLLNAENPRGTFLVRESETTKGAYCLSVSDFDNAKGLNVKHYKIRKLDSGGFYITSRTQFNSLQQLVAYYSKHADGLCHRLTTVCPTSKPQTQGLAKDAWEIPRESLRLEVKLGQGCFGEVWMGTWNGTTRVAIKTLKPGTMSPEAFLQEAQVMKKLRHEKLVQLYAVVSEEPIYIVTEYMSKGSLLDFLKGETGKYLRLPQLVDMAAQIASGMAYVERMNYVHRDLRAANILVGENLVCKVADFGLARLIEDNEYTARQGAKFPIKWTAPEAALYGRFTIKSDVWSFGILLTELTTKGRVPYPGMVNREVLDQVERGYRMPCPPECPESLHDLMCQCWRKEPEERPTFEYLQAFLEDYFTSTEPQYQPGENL

[4] = molecular target: AMP-activated protein kinase, AMPK (Homo sapiens) (UniProt P54646+O43741+P54619+Q9UGJ0+Q9Y478+Q13131+Q9UGI9); assay: Inhibition of human recombinant AMPK at 1 uM by Z'-LYTE assay; type: protein-complex assay; in short: as §1
[5] = molecular target: Tyrosine-protein kinase Blk (Homo sapiens) (UniProt P51451); assay: Inhibition of His-tagged human full length recombinant BLK expressed in baculovirus expression system at 1 uM by Z'-LYTE assay; in short: as §1
Chain of Tyrosine-protein kinase Blk (Homo sapiens) (P51451 2-505 limits assumed): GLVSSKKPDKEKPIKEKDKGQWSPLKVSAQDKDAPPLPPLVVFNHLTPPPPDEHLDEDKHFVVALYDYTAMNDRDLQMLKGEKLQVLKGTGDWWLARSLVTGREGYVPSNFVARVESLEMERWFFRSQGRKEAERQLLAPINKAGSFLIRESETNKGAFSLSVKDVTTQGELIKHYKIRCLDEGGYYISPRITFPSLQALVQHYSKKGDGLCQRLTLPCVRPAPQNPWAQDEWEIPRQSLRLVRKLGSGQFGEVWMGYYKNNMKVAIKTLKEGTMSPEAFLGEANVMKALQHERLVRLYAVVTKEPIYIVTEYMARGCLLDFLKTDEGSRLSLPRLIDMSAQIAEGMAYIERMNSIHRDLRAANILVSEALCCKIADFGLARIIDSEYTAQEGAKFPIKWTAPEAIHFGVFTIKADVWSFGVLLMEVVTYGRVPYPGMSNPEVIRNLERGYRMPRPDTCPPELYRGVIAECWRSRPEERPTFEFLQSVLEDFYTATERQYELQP

[6] = molecular target: Rho-associated protein kinase 1 (Homo sapiens) (UniProt Q13464); assay: Inhibition of GST-tagged human recombinant ROCK1 (1 to 535 residues) expressed in baculovirus expression system at 1 uM by Z'-LYTE assay; in short: as §1
[7] = molecular target: Fibroblast growth factor receptor 4 (Homo sapiens) (UniProt P22455); assay: Inhibition of His-tagged human recombinant FGFR4 ([…] residues) expressed in baculovirus expression system at 1 uM by Z'-LYTE assay; in short: as §1
Chain of Fibroblast growth factor receptor 4 (Homo sapiens) (P22455 22-802 limits assumed): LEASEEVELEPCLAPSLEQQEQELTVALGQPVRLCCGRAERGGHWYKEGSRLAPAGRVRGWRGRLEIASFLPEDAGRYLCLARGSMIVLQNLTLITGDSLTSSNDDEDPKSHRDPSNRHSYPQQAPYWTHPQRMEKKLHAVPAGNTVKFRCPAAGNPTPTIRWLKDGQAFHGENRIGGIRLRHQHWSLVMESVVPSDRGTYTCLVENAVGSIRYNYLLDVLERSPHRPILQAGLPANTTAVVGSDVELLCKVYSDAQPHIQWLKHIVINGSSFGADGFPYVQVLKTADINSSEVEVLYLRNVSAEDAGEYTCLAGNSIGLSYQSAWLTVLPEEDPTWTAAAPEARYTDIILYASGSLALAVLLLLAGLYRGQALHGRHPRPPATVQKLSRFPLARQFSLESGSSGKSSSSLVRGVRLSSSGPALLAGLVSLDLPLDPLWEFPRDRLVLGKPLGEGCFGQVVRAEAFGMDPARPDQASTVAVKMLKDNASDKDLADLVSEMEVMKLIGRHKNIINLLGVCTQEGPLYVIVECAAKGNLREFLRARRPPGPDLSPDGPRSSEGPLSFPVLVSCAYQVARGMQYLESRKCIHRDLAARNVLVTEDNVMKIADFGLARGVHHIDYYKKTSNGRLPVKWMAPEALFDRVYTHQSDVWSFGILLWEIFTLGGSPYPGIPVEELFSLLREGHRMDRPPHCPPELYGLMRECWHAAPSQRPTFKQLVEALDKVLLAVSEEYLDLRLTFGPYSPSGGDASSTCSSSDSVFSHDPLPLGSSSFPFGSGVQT

[8] = molecular target: Mitogen-activated protein kinase 14 (Homo sapiens) (UniProt Q16539); assay: Inhibition of GST-tagged human full length recombinant p38 alpha expressed in Escherichia coli at 1 uM by Z'-LYTE assay; in short: as §1
Chain of Mitogen-activated protein kinase 14 (Homo sapiens) (Q16539 whole entry, the tested form may be a part): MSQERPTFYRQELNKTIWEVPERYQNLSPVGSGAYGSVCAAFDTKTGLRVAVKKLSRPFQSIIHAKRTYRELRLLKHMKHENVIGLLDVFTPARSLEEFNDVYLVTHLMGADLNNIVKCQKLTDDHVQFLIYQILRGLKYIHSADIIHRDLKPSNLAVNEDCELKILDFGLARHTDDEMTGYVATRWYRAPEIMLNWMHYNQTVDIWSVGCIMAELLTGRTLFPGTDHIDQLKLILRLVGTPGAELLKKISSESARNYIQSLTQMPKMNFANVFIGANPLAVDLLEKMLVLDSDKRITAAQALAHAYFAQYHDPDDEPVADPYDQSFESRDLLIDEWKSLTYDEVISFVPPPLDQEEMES

[9] = molecular target: Tyrosine-protein kinase JAK1 (Homo sapiens) (UniProt P23458); assay: Inhibition of GST-tagged human recombinant JAK1 (866 to 1154 residues) expressed in baculovirus expression system at 1 uM by Z'-LYTE assay; in short: as §1
[10] = molecular target: Vascular endothelial growth factor receptor 2 (Homo sapiens) (UniProt P35968); assay: Inhibition of His-tagged human recombinant VEGFR2 (789 to 1356 residues) expressed in baculovirus expression system at 1 uM by Z'-LYTE assay; in short: as §1
[11] = molecular target: T1, Aurora kinase A (Homo sapiens) (UniProt O14965); assay: Inhibition of His-tagged human full length recombinant AURKA expressed in baculovirus expression system at 1 uM by Z'-LYTE assay; in short: as §1
T1 sequence (whole entry): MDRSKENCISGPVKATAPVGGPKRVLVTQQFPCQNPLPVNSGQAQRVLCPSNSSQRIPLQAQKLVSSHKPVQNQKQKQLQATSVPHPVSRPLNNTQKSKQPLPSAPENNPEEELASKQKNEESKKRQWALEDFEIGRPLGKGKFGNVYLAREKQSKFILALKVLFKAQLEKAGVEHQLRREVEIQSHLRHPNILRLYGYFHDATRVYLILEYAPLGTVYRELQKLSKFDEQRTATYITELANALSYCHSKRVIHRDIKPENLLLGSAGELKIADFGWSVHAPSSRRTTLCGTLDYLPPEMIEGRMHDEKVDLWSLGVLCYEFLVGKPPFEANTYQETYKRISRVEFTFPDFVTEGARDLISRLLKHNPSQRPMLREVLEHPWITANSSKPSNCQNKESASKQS

[12] = molecular target: Cyclin-dependent kinase 5 (Homo sapiens) (UniProt Q00535); assay: Inhibition of GST/His-tagged human full length recombinant CDK5 expressed in baculovirus expression system at 1 uM by Z'-LYTE assay; in short: as §1
Chain of Cyclin-dependent kinase 5 (Homo sapiens) (Q00535 whole entry, looked up): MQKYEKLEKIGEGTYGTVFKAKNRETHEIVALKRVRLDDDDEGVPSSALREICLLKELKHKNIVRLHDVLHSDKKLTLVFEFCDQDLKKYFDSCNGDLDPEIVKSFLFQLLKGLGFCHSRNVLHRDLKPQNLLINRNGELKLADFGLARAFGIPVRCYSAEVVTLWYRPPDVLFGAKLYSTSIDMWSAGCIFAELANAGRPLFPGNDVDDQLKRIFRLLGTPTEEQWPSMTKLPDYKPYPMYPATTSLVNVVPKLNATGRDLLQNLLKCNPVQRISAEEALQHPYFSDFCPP

[13] = molecular target: Tyrosine-protein kinase Lck (Homo sapiens) (UniProt P06239); assay: Inhibition of human recombinant LCK at 1 uM by Z'-LYTE assay; in short: as §1
Chain of Tyrosine-protein kinase Lck (Homo sapiens) (P06239 2-509 limits assumed): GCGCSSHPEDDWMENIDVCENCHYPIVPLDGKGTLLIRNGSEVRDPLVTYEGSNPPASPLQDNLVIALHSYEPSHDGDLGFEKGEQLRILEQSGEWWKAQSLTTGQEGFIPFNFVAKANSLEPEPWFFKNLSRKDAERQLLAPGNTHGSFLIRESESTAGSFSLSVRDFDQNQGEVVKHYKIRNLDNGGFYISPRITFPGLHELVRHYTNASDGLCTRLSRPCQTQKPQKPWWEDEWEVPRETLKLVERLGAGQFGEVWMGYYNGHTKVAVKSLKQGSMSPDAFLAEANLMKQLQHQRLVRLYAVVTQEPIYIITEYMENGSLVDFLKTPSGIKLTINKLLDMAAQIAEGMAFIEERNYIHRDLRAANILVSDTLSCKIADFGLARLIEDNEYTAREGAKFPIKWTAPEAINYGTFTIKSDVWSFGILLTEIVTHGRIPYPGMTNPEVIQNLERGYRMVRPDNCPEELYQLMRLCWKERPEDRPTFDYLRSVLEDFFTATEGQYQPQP

[14] = molecular target: Platelet-derived growth factor receptor alpha (Homo sapiens) (UniProt P16234); assay: Inhibition of GST-tagged human recombinant PDGFR alpha (550 to 1089 residues) expressed in baculovirus expression system at 1 uM by Z'-LYTE assay; in short: as §1
[15] = molecular target: RAC-beta serine/threonine-protein kinase (Homo sapiens) (UniProt P31751); assay: Inhibition of His-tagged full length human recombinant AKT2 expressed in baculovirus expression system at 1 uM by Z'-LYTE assay; in short: as §1
Chain of RAC-beta serine/threonine-protein kinase (Homo sapiens) (P31751 whole entry): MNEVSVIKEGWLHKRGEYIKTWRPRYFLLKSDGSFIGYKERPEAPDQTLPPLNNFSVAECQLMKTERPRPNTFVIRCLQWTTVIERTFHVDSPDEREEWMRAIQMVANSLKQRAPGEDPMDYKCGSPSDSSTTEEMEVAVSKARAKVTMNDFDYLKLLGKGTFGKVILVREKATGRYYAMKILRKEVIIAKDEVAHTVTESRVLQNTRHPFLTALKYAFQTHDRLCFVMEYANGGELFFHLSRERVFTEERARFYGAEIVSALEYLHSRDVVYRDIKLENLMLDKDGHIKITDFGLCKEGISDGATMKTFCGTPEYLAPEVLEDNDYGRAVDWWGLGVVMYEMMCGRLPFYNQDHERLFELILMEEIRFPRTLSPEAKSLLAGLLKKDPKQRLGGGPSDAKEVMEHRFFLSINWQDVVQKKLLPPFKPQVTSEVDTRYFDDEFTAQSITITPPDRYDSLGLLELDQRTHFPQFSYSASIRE

[16] = molecular target: Mitogen-activated protein kinase 3 (Homo sapiens) (UniProt P27361); assay: Inhibition of GST-tagged human full length recombinant ERK1 expressed in Escherichia coli at 1 uM by Z'-LYTE assay; in short: as §1
Chain of Mitogen-activated protein kinase 3 (Homo sapiens) (P27361 whole entry): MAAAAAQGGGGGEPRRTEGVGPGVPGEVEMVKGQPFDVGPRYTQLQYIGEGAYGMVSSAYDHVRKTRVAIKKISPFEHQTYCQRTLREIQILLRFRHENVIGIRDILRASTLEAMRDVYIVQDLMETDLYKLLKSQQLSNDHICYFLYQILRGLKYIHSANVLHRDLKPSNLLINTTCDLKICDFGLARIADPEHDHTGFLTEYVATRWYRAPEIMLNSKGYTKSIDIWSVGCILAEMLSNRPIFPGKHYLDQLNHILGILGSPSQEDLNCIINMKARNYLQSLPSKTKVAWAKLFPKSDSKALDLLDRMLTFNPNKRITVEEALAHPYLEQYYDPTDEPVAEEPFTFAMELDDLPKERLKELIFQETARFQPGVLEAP

[17] = molecular target: T2, Inhibitor of nuclear factor kappa-B kinase subunit beta (Homo sapiens) (UniProt O14920); assay: Inhibition of GST-tagged human full length recombinant IKKbeta expressed in baculovirus expression system at 1 uM by Z'-LYTE assay; in short: as §1
T2 sequence (whole entry): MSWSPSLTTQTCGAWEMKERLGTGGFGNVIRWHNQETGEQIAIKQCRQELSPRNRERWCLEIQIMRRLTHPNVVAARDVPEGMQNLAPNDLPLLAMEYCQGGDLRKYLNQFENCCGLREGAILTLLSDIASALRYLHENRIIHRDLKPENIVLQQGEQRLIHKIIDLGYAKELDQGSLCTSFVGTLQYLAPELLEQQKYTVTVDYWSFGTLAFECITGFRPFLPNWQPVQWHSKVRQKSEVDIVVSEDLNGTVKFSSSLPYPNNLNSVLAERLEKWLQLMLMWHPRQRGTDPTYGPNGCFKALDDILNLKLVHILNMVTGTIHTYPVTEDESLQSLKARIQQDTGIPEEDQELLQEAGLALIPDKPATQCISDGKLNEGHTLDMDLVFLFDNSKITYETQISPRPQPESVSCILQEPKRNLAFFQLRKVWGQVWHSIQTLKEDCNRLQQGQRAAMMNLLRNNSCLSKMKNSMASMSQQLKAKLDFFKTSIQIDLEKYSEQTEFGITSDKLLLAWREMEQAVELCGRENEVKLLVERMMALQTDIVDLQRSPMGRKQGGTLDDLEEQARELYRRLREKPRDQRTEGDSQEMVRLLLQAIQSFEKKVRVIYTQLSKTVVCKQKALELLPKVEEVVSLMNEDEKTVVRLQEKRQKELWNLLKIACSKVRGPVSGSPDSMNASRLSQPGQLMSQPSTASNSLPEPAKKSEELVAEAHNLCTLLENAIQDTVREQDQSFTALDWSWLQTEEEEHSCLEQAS

[18] = system: BaF3; assay: Cytotoxicity against mouse BaF3 cells harboring EGFR del19/T790M/C797S triple mutant assessed as inhibition of cell proliferation measured after 72 hrs by MTS assay; type: functional, cell-based
In short: (§2)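 Ba/F3 cells carrying the respective EGFR triple mutant, grown in RPMI-1640 with 2 mM glutamine and 10% FBS at 37°C, 5% CO2. Seeded 20000 cells/well and treated the same day with increasing concentrations (DMSO ≤0.1% final). Viability read by MTS after 72 h, expressed as % inhibition versus untreated controls; at least three independent experiments.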

[19] = system: BaF3; assay: Cytotoxicity against mouse BaF3 cells harboring EGFR L858R/T790M/C797S triple mutant assessed as inhibition of cell proliferation measured after 72 hrs by MTS assay; type: functional, cell-based; conditions: BaF3, 72 h; in short: as §2

COc1cc(N2CCN(C(C)=O)CC2)ccc1Nc1ncc(Cl)c(Nc2cccc(C(=O)Oc3ccc(F)cc3)c2)n1
IC50 [1]: > 10 µM

COc1cc(N2CCN(C(C)=O)CC2)ccc1Nc1ncc(Cl)c(Nc2cccc(NC(=O)CCl)c2)n1
IC50 [1]: 0.946 µM

C=CS(=O)(=O)Nc1cccc(Nc2nc(Nc3ccc(N4CCN(C(C)=O)CC4)cc3OC)ncc2Cl)c1
IC50 [1]: 0.675 µM

COc1cc(N2CCN(C(C)=O)CC2)ccc1Nc1ncc(Cl)c(Nc2cccc(NC(C)=O)c2)n1
inhibition [2]: inactive
inhibition [3]: inactive
inhibition [4]: inactive
inhibition [5]: inactive
inhibition [6]: inactive
inhibition [7]: inactive
inhibition [8]: inactive
inhibition [9]: Active
inhibition [10]: Active
inhibition [11]: inactive
inhibition [12]: inactive
inhibition [13]: inactive
inhibition [14]: Active
inhibition [15]: inactive
inhibition [16]: inactive
inhibition [17]: inactive
IC50 [1]: 1.1 µM

COc1cc(N2CCN(C(C)=O)CC2)ccc1Nc1ncc(Cl)c(Nc2cccc(NCCS(=O)(=O)F)c2)n1
IC50 [1]: 0.458 µM

C=CC(=O)Nc1cc(Nc2nccc(-c3cn(C)c4ccccc34)n2)c(OC)cc1N(C)CCN(C)C [OSIMERTINIB]
Activity [18]: inactive
IC50 [19]: > 3 µM
